Results on two compounds are retold here after ChEMBL document CHEMBL3046951, “Volatile constituents from the leaves of Callicarpa japonica Thunb. and their antibacterial activities” (2004).

Common to all, as to assay type: functional
The test system of experiment [1] is Bacillus cereus. Kind of experiment: Antimicrobial activity against Bacillus cereus ATCC 11778 assessed as growth inhibition rate at 1.2 mg/l after 72 hr by spectrophotometry. The note with it: ATCC 11778, 72 h, read-out: GI. A digest of the protocol: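 Pure volatile compounds (>95% purity; 2,4-heptadienal 90%) identified in the leaf extract were tested against B. cereus ATCC 11778 in nutrient broth at 30 °C. The inoculum was grown 24 h, then subcultured (0.1 mL into 9.9 mL) for 18 h. Optical density was read in a Bioscreen C every 24 h for 72 h against a 10% Tween 80 control.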

The subject of experiment [2] is Vibrio parahaemolyticus. Kind of experiment: Antimicrobial activity against Vibrio parahaemolyticus ATCC 33844 assessed as growth inhibition rate at 1.2 mg/l after 72 hr by spectrophotometry. The note with it: ATCC 33844, 72 h, read-out: GI. A digest of the protocol:
(§1)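 Authentic volatiles (>95% purity; 2,4-heptadienal 90%) tested against 18 h subcultures. Growth media: E. coli O157:H7 and S. aureus in tryptic soy broth at 37 °C; L. monocytogenes in tryptic soy broth at 30 °C; V. parahaemolyticus in tryptic soy broth + 3% NaCl at 37 °C; S. typhimurium in nutrient broth at 30 °C. Bioscreen C OD every 24 h for 72 h versus 10% Tween 80 control.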

The subject of experiment [3] is Staphylococcus aureus. Kind of experiment: Antimicrobial activity against Staphylococcus aureus ATCC 25923 assessed as growth inhibition rate at 1.2 mg/l after 72 hr by spectrophotometry. The note with it: ATCC 25923, 72 h, read-out: GI. A digest of the protocol:
as §1

Experiment [4] deals with Escherichia coli. Kind of experiment: Antimicrobial activity against Escherichia coli O157:H7 ATCC 43894 assessed as growth inhibition rate at 1.2 mg/l after 72 hr by spectrophotometry. The note with it: O157:H7 ATCC 43894, 72 h, read-out: GI.
In experiment [5] the test system is Listeria monocytogenes. Kind of experiment: Antimicrobial activity against Listeria monocytogenes ATCC 19111 assessed as growth inhibition rate at 1.2 mg/l after 72 hr by spectrophotometry. The note with it: ATCC 19111, 72 h, read-out: GI. A digest of the protocol: as §1
The test system of experiment [6] is Salmonella typhimurium. Kind of experiment: Antimicrobial activity against Salmonella enterica subsp. enterica serovar Typhimurium ATCC 14028 assessed as growth inhibition rate at 1.2 mg/l after 72 hr by spectrophotometry. Conditions: ATCC 14028, 72 h, read-out: GI. A digest of the protocol: as §1
In experiment [7] the test system is Staphylococcus aureus. Kind of experiment: Antimicrobial activity against Staphylococcus aureus ATCC 25923 assessed as growth inhibition rate at 11.64 mg/l after 72 hr by spectrophotometry. Conditions: ATCC 25923, 72 h, read-out: GI.
Experiment [8] has as its system Escherichia coli. Kind of experiment: Antimicrobial activity against Escherichia coli O157:H7 ATCC 43894 assessed as growth inhibition rate at 11.64 mg/l after 72 hr by spectrophotometry. The note with it: O157:H7 ATCC 43894, 72 h, read-out: GI.
Experiment [9] relates to Bacillus cereus. Kind of experiment: Antimicrobial activity against Bacillus cereus ATCC 11778 assessed as growth inhibition rate at 11.64 mg/l after 72 hr by spectrophotometry. The note with it: ATCC 11778, 72 h, read-out: GI. A digest of the protocol: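 Pure volatile compounds (purity >95%; one at 90%) were tested against B. cereus ATCC 11778. The strain was grown at 30 °C in nutrient broth for 24 h, then subcultured for 18 h. Optical density was read in a Bioscreen C every 24 h for 72 h, with 10% Tween 80 as the control.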

Experiment [10] relates to Listeria monocytogenes. Kind of experiment: Antimicrobial activity against Listeria monocytogenes ATCC 19111 assessed as growth inhibition rate at 11.64 mg/l after 72 hr by spectrophotometry. The note with it: ATCC 19111, 72 h, read-out: GI. A digest of the protocol:
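L. monocytogenes was grown at 30 °C in tryptic soy broth, subcultured for 18 h, and exposed to pure volatile compounds (>95% purity). Growth was followed by Bioscreen C optical density every 24 h for 72 h against a 10% Tween 80 control.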

In experiment [11] the test system is Salmonella typhimurium. Kind of experiment: Antimicrobial activity against Salmonella enterica subsp. enterica serovar Typhimurium ATCC 14028 assessed as growth inhibition rate at 11.64 mg/l after 72 hr by spectrophotometry. The note with it: ATCC 14028, 72 h, read-out: GI. A digest of the protocol:
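Salmonella Typhimurium ATCC 14028 grown in nutrient broth at 30 °C, precultured 24 h, then subcultured 1:100 for 18 h before testing. Single volatile compounds (>95% pure) were added. OD was read every 24 h over 72 h in a Bioscreen C, with 10% Tween 80 as the comparison control.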

Experiment [12] concerns Vibrio parahaemolyticus. Kind of experiment: Antimicrobial activity against Vibrio parahaemolyticus ATCC 33844 assessed as growth inhibition rate at 11.64 mg/l after 72 hr by spectrophotometry. The note with it: ATCC 33844, 72 h, read-out: GI.

With `CC=O`, the inhibition of growth at 1.2 µg/mL with Bacillus cereus [1] turned out to be 1.2%; with Vibrio parahaemolyticus [2], 11.1%; in the experiment on Staphylococcus aureus [3], 2.8%; with Escherichia coli [4], 5.3%; in the experiment with Listeria monocytogenes [5] it was 10%; with Salmonella typhimurium [6], 15.4%.

With `CC1=C[C@@H]2C(=C(C)CC[C@H]2C(C)C)CC1`, the inhibition of growth at 11.64 µg/mL with Staphylococcus aureus [7] turned out to be 26.3%; with Escherichia coli [8] it was 9.5%; with Bacillus cereus [9], 20.3%; in the experiment on Listeria monocytogenes [10] it was 15.7%; in the experiment with Salmonella typhimurium [11], 4.3%; in the experiment with Vibrio parahaemolyticus [12], 32.5%.
